Series [1] can be described thus: Metabolic stability in Sprague-Dawley rat liver microsomes assessed as metabolic rate constant at 100 uM up to 180 mins by HPLC-UV analysis. To be noted: 3 h. For orientation: Liver microsomes are a subcellular fraction often used to study metabolism.
Series [2] is described as follows: Half life in Sprague-Dawley rat liver microsomes at 100 uM up to 180 mins by HPLC-UV analysis. To be noted: liver microsomes.
Series [3] relates to Mus musculus. Description: Toxicity in C57BL/6 mouse assessed as abnormal behavior at 677 to 2000 mg/kg, ig measured continuously during first 4 hrs, intermittently for following 24 hrs and occasionally thereafter for 14 consecutive days. The class given is organism-based. To be noted: in vivo, po. The method, boiled down:
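Adult C57BL/6 mice, 12 weeks old, given single intragastric doses of 0, 677, 1333 or 2000 mg/kg (n = 6 per dose, 3 male and 3 female). Abnormal behaviour and deaths observed continuously for the first 4 h, intermittently over the next 24 h, then occasionally for 14 days to catch delayed effects.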

The test system of series [4] is Mus musculus. Description: Toxicity in C57BL/6 mouse assessed as macroscopic abnormalities of stomach at 677 to 2000 mg/kg, ig after 14 consecutive days. To be noted: in vivo, po. The format is organism-based.
The subject of series [5] is Mus musculus. As to the kind of experiment: Toxicity in C57BL/6 mouse assessed as macroscopic abnormalities of spleen at 677 to 2000 mg/kg, ig after 14 consecutive days. The class given is organism-based. To be noted: in vivo, po.
Series [6] concerns Mus musculus. Description: Toxicity in C57BL/6 mouse assessed as histological abnormalities of lung at 2000 mg/kg, ig after 14 consecutive days by hematoxylin/eosin dye-based microscopic analysis. The class given is organism-based. To be noted: in vivo, po, 336 h. The method, boiled down:
(§1)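 Adult C57BL/6 mice, 12 weeks old, single intragastric doses of 0, 677, 1333 or 2000 mg/kg (n = 6 per dose, 3 male/3 female); behaviour and mortality observed over 14 days; liver, heart, lung and brain examined by HE staining at 2000 mg/kg.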

Series [7] deals with Mus musculus. As to the kind of experiment: Toxicity in C57BL/6 mouse assessed as histological abnormalities of liver at 2000 mg/kg, ig after 14 consecutive days by hematoxylin/eosin dye-based microscopic analysis. The format is organism-based. To be noted: in vivo, po, 336 h. The method, boiled down:
as §1

In series [8] the test system is Mus musculus. Description: Induction of cell proliferation in C57BL/6 mouse hippocampal neurons in CA3 region assessed as BrdU-incorporation at 0.5 uL/hr, icv for 7 days by immunohistochemical analysis (reference value: 1.4%). The format is functional.
For series [9], the system named is Mus musculus. Description: Induction of cell proliferation in C57BL/6 mouse hippocampal neurons in DG region assessed as BrdU-incorporation at 30 mg/kg, po administered via gavage for 7 days by immunohistochemical analysis (reference value: 2.2%). The format is functional. Put shortly:
(§2)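 C57BL/6 mice, 12 weeks old, n = 6, individually housed beforehand without wheels. Compound gavaged 30 mg/kg/day for 7 days with daily IP BrdU 50 mg/kg; BrdU+ cells counted by immunohistochemistry per hippocampal volume; two-way ANOVA.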

In series [10] the test system is Mus musculus. Description: Induction of cell proliferation in C57BL/6 mouse hippocampal neurons in CA2 region assessed as BrdU-incorporation at 30 mg/kg, po administered via gavage for 7 days by immunohistochemical analysis (reference value: 2.4%). The class given is functional. The method, boiled down:
as §2

For series [11], the system named is Mus musculus. As to the kind of experiment: Induction of cell proliferation in C57BL/6 mouse hippocampal neurons in CA3 region assessed as BrdU-incorporation at 30 mg/kg, po administered via gavage for 7 days by immunohistochemical analysis (reference value: 1.5%). The format is functional. The method, boiled down:
as §2

Series [12] concerns Mus musculus. Description: Toxicity in double APP/PS1 transgenic Alzheimer's disease mouse model assessed as effect on body weight at 30 mg/kg/day, po for 80 days. To be noted: in vivo, 1920 h. The format is organism-based. Put shortly: (§3)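 APP/PS1 double-transgenic mice, six months old, dosed by intragastric infusion at 30 mg/kg/day in 0.5% CMC-Na for 80 consecutive days (n = 10). Vehicle mice and wild-type C57BL/6 mice received blank 0.5% CMC-Na. Body weight tracked daily; diarrhoea, emesis-like behaviour and mortality monitored. At sacrifice, brain, subcutaneous layer, stomach, intestines, heart, lung, liver, spleen, kidneys and other organs examined for expansion or carcinogenicity.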

Series [13] deals with Mus musculus. Description: Toxicity in double APP/PS1 transgenic Alzheimer's disease mouse model assessed as diarrhea at 30 mg/kg/day, po for 80 days. To be noted: in vivo, 1920 h. The class given is organism-based. Put shortly:
as §3

Series [14] deals with Mus musculus. Description: Cognition enhancement activity in double APP/PS1 transgenic Alzheimer's disease mouse model assessed as swimming path length in correct quadrant at 30 mg/kg/day, po for 80 days by Morris water maze test (reference value: 295.3 +/- 46.9 cm). The format is functional. The method, boiled down: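 APP/PS1 mice, six months old, gavaged 30 mg/kg/day in 0.5% CMC-Na for 80 days. Probe trial was a single 90 s free swim with the platform absent; effective region is twice the platform diameter. n = 10, mean ± SD, two-way ANOVA.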

Series [15] deals with Mus musculus. Description: Toxicity in double APP/PS1 transgenic Alzheimer's disease mouse model assessed as carcinogenicity in intestine at 30 mg/kg/day, po for 80 days. The format is organism-based. To be noted: in vivo, 1920 h. Put shortly: as §3
For series [16], the system named is Mus musculus. As to the kind of experiment: Toxicity in double APP/PS1 transgenic Alzheimer's disease mouse model assessed as carcinogenicity in heart at 30 mg/kg/day, po for 80 days. The class given is organism-based. To be noted: in vivo, 1920 h. The method, boiled down: as §3
Series [17] has as its system Mus musculus. Description: Toxicity in double APP/PS1 transgenic Alzheimer's disease mouse model assessed as carcinogenicity in liver at 30 mg/kg/day, po for 80 days. To be noted: in vivo, 1920 h. The format is organism-based. Put shortly: as §3
Series [18] concerns Mus musculus. Description: Toxicity in double APP/PS1 transgenic Alzheimer's disease mouse model assessed as carcinogenicity in kidneys at 30 mg/kg/day, po for 80 days. The format is organism-based. To be noted: in vivo, 1920 h. The method, boiled down:
as §3

The test system of series [19] is Mus musculus. Description: Antialzheimer activity in double APP/PS1 transgenic Alzheimer's disease mouse model assessed as reduction in amyloid beta burden at 30 mg/kg/day, po for 80 days by immunochemical staining-based analysis relative to control. The format is functional. Also noted: scale not given: the % may be the effect or the level left. Put shortly: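 APP/PS1 mice gavaged 30 mg/kg/day for 80 days (n = 10). Coronal sections immunostained with mOC64 anti-Aβ antibody; plaque burden is the percent area of a half coronal hemisphere.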

Series [20] has as its system Mus musculus. As to the kind of experiment: Toxicity in C57BL/6 mouse assessed as macroscopic abnormalities of heart at 677 to 2000 mg/kg, ig after 14 consecutive days. The format is organism-based. To be noted: in vivo, po.
Series [21] has as its system Mus musculus. As to the kind of experiment: Toxicity in C57BL/6 mouse assessed as macroscopic abnormalities of liver at 677 to 2000 mg/kg, ig after 14 consecutive days. To be noted: in vivo, po. The class given is organism-based.
The nature of series [22]: Cmax in Sprague-Dawley rat at 30 mg/kg, po by LC-MS/MS analysis. The format is ADME, organism-based. On the set-up: dose 30 mg/kg, route oral. To be noted: in vivo. Put shortly: (§4)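 SD rats, single oral gavage 30 mg/kg, n = 3; plasma and brain drug levels taken 1 h after dosing, measured by LC-MS/MS.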
Series [23] is described as follows: AUC (0 to t) in Sprague-Dawley rat at 30 mg/kg, po by LC-MS/MS analysis. The class given is ADME, organism-based. To be noted: in vivo.
Series [24] can be described thus: AUC (0 to infinity) in Sprague-Dawley rat at 30 mg/kg, po by LC-MS/MS analysis. The format is ADME, organism-based. On the set-up: dose 30 mg/kg, time infinity, route oral. To be noted: in vivo.
Series [25] can be described thus: MRT (0 to infinity) in Sprague-Dawley rat at 30 mg/kg, po by LC-MS/MS analysis. The format is ADME, organism-based. To be noted: in vivo. The method, boiled down: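 SD rats given a single oral gavage dose of 30 mg/kg, n = 3; plasma levels by LC-MS/MS; bioavailability computed against the 5 mg/kg intravenous arm.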
Series [26] can be described thus: Drug uptake in Sprague-Dawley rat plasma at 30 mg/kg, po after 1 hr by LC-MS/MS analysis. The class given is ADME, organism-based. Put shortly:
as §4

Series [27] is described as follows: Drug uptake in Sprague-Dawley rat brain at 30 mg/kg, po after 1 hr by LC-MS/MS analysis. The class given is ADME, organism-based. To be noted: read-out: Drug uptake. The method, boiled down:
as §4

The term half-life denotes the time in which the quantity being followed falls by half. In the case of `Cl.Oc1c(Cl)cc(Cl)c2ccc(-c3cc4cc5c(cc4[nH]3)OCO5)nc12`, the K in series [1] came to 0.00178 min⁻¹. Moreover, the half-life at 3 h, 100 µM in series [2] is 6.49 h. Besides, the Activity result in the series with Mus musculus [3] was “Non-Toxic”; in the series with Mus musculus [4], “Non-Toxic”; in the series on Mus musculus [5] it was “Non-Toxic”; in the series with Mus musculus [6], “Non-Toxic”; in the series on Mus musculus [7] it was “Non-Toxic”; in the series with Mus musculus [8], 37.6%. The Activity in the series on Mus musculus [9] is given as 17%; with Mus musculus [10] it was 16.3%; with Mus musculus [11], 17.1%; in the series on Mus musculus [12], “Non-Toxic”; in the series on Mus musculus [13] it was “Non-Toxic”; in the series on Mus musculus [14] it was 473.5 cm. Further, the Activity entry with Mus musculus [15] is reported as “Non-Toxic”; in the series with Mus musculus [16], “Non-Toxic”; with Mus musculus [17], “Non-Toxic”; in the series on Mus musculus [18], “Non-Toxic”; in the series with Mus musculus [19] it was 26%; with Mus musculus [20], “Non-Toxic”. In the series on Mus musculus [21], the Activity entry is listed as “Non-Toxic”.

The Cmax is the maximum level reached in the sampled fluid or tissue. What is called AUC(0-t) is exposure summed from dosing to a finite time, without extrapolation to infinity. As a reminder, the AUC(0-inf) is the area under the concentration-time curve extrapolated to infinity. As a reminder, the MRT inf is the average time that molecules of a dose stay in the body. With `Cl.Oc1ccc2[nH]c(-c3ccc4c(Cl)cc(Cl)c(O)c4n3)cc2c1`, the K in [1] was 0.00593 min⁻¹. Also, the half-life at 3 h, 100 µM in series [2] amounted to 1.95 h. Also, the Activity entry in the series on Mus musculus [3] is recorded as “Non-Toxic”; in the series on Mus musculus [4] it was “Non-Toxic”; in the series on Mus musculus [5], “Non-Toxic”; in the series on Mus musculus [6], “Non-Toxic”; in the series with Mus musculus [7], “Non-Toxic”; with Mus musculus [8] it was 36.5%. Also, the Activity in the series on Mus musculus [9] was 30.6%; with Mus musculus [10], 24.3%; in the series on Mus musculus [11] it was 23.9%; in the series with Mus musculus [12] it was “Non-Toxic”; in the series with Mus musculus [13], “Non-Toxic”; in the series with Mus musculus [14] it was 533.3 cm. Further, the Activity entry with Mus musculus [15] is listed as “Non-Toxic”; in the series on Mus musculus [16], “Non-Toxic”; in the series with Mus musculus [17], “Non-Toxic”; in the series on Mus musculus [18] it was “Non-Toxic”; in the series with Mus musculus [19], “<=54%”; in the series with Mus musculus [20], “Non-Toxic”. Also, the Activity result with Mus musculus [21] is “Non-Toxic”. Besides, the Cmax in [22] came out at 1000 ng/mL. For the same compound, the AUC(0-t) in [23] is 1500 ng·h/mL. The compound also showed an AUC(0-inf) in series [24] of 1790 ng·h/mL. In series [25], this compound had a mean residence time MRT inf of 4.88 h. Besides, the concentration at 1 h came out at 902 ng/g in series [26] and 579 ng/g in [27].

For the origin of these results see ChEMBL document CHEMBL4118104, “Design, Synthesis, and Evaluation of Orally Bioavailable Quinoline-Indole Derivatives as Innovative Multitarget-Directed Ligands: Promotion of Cell Proliferation in the Adult Murine Hippocampus for the Treatment of Alzheimer's Disease” (J Med Chem, 2018).
